Experimental data as given in article PMC7810372 (Science Advances, 2021).
Each block holds one compound with its values, some of them ahead of it.

Assays:
BT-549 cells = assay: Extracellular flux assay, ECAR; type: cell-based, human; details: 2 µM, 24 hrs
Procedure, shortened: (§1)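 Seahorse XF96: cells were seeded for 24 h, then treated for a further 24 h. One hour before the run they were changed to XF Base medium, pH 7.4, with 1 mM L-glutamine. ECAR was read three times at baseline and three times after each sequential injection of glucose (10 mM), oligomycin (1 µM) and 2-DG (50 mM). Readings were protein-normalized, baseline-subtracted and expressed as fold change versus DMSO.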

[1] = test system: MDA231 BAX/BAK knockdown (siRNA) cells; assay: Drug screen and low-throughput cell viability; type: cell-based, human; details: 48 hr treatment, CellTiter-Glo % survival, BAX/BAK KD versus control
MDA231 cells = assay: Extracellular flux assay, ECAR; type: cell-based, human; details: 2 µM, 24 hrs
Procedure, shortened: as §1

[2] = test system: glucose transporter 1, hexokinase II; details: cited from earlier work
HDAC6 = molecular target: T1, HDAC6 (Homo sapiens, UniProt Q9UBN7); assay: HDAC inhibitory assay; type: biochemical
T1 sequence (Q9UBN7 1-1215): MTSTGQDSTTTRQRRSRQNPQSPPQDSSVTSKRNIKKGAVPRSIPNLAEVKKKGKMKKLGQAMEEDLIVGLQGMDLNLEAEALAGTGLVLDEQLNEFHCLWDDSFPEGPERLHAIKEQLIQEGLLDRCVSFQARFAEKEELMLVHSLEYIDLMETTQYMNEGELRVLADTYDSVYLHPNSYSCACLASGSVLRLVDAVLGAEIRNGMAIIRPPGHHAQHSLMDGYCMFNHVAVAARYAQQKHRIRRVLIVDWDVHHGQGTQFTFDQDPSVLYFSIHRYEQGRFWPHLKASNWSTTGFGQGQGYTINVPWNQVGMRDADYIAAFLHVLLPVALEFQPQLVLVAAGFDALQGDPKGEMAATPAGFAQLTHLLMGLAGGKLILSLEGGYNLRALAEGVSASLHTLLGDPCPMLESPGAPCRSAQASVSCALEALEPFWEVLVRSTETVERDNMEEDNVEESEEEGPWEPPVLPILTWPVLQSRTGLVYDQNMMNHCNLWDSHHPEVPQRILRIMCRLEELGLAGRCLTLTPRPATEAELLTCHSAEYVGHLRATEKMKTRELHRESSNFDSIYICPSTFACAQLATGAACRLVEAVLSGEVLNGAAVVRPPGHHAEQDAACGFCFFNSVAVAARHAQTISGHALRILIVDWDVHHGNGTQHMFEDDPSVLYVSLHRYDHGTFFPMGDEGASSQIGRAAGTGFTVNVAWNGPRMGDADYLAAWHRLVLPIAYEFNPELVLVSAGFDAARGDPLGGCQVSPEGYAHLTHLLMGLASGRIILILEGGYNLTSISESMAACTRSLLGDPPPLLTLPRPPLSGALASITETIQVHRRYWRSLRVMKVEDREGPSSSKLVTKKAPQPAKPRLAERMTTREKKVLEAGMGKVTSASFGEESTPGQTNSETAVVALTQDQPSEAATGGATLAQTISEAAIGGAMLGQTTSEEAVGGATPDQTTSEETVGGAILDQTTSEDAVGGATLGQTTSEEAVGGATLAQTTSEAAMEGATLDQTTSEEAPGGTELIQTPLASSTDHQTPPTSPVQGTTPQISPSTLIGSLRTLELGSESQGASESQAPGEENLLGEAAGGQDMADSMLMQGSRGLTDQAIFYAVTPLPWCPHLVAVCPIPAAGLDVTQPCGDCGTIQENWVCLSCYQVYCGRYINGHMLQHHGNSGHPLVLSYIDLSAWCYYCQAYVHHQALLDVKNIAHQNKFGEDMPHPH

HDAC8 = molecular target: T2, HDAC8 (Homo sapiens, UniProt Q9BY41); assay: HDAC inhibitory assay; type: biochemical
T2 sequence (Q9BY41 1-377): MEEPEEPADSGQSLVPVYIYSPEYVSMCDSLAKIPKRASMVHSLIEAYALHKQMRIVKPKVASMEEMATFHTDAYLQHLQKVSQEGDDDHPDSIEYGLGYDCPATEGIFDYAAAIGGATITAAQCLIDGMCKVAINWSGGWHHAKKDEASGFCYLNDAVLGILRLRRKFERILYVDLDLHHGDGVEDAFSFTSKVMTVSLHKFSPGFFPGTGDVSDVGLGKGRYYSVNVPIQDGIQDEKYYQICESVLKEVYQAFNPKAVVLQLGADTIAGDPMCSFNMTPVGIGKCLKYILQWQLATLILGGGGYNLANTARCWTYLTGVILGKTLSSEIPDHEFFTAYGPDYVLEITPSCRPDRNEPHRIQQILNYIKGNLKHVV

HDAC7 = molecular target: T3, HDAC7 (Homo sapiens, UniProt Q8WUI4); assay: HDAC inhibitory assay; type: biochemical
T3 sequence (Q8WUI4 1-952): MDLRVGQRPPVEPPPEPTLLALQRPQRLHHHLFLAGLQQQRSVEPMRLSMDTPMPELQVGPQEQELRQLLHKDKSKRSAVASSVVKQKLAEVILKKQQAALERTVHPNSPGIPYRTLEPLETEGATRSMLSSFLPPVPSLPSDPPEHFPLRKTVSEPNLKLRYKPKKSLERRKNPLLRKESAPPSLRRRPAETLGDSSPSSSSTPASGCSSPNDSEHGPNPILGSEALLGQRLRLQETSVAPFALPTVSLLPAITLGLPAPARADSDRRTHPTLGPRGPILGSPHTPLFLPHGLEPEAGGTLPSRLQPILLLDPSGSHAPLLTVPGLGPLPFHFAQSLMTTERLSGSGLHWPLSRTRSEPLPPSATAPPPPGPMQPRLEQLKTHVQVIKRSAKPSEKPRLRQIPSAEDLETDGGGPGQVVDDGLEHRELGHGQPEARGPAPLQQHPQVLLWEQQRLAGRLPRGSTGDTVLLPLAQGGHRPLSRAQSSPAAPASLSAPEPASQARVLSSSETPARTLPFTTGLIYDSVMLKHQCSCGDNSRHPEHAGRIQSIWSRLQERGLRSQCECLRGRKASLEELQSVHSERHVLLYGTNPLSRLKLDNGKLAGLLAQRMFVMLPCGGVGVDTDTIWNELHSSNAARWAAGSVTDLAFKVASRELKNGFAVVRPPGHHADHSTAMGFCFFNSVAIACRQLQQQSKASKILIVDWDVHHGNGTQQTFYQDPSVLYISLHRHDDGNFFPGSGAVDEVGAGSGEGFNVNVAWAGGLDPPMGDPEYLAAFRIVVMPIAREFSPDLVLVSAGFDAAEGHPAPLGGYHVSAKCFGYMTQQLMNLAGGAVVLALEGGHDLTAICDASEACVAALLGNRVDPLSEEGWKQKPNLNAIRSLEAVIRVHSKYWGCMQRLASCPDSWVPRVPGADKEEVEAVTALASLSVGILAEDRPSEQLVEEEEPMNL

HDAC1 = HDAC1 (Homo sapiens, UniProt Q13547); assay: HDAC inhibitory assay; type: biochemical
aldolase in BT-549 cells = assay: Aldolase activity assay; type: cell-based, human; details: 24 hr treatment
Procedure, shortened: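 Cells (1×10^6 for MDA231) were exposed to test compound for 24 h. Aldolase or GAPDH activity was then measured with a commercial kit following the maker's protocol. Values were normalized to protein concentration and expressed as fold change relative to DMSO.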

HDAC1, sequence (Q13547 whole entry): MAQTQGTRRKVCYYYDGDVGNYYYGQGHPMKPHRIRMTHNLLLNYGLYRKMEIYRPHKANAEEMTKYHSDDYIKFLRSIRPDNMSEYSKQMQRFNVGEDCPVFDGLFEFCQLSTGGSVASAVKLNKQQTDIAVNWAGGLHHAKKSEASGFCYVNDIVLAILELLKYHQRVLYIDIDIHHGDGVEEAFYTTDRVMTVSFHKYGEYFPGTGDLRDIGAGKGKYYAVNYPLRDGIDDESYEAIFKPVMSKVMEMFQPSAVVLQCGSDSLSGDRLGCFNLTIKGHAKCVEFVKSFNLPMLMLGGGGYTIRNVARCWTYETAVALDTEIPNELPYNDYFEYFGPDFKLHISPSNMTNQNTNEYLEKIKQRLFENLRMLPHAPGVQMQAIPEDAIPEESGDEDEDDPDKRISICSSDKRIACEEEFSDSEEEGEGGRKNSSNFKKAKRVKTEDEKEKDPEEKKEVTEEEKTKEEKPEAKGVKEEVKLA

SMILES: O=C(CCCCCCNC(=O)c1cnc(N(c2ccccc2)c2ccccc2Cl)nc1)NO [ACY-241]
- glycolysis and glycolytic capacity (ECAR) (BT-549 cells; 1 µM): confirmed all the above results

SMILES: CN(C)CC[C@H](CSc1ccccc1)Nc1ccc(S(=O)(=O)NC(=O)c2ccc(N3CCN(Cc4ccccc4-c4ccc(Cl)cc4)CC3)cc2)cc1[N+](=O)[O-] [ABT-737]
- response to apoptosis-inducing agents [1]: broadly resistant

SMILES: O=C(CCCCCCC(=O)Nc1ccc([C@H]2O[C@@H](CSc3nc(-c4ccccc4)c(-c4ccccc4)o3)C[C@@H](c3ccc(CO)cc3)O2)cc1)NO [tubacin]
- glycolysis and glycolytic capacity (ECAR) (BT-549 cells): confirmed all the above results
- extracellular acidification rate (ECAR) (MDA231 cells): reduction

SMILES: CCCC(CCC)C(=O)O [valproate]
- glucose transporter 1 [2]: reduction in the glucose transporter 1
- hexokinase II activity [2]: reduction in hexokinase II activity

- inhibition of HDAC activity (HDAC6): inhibits the activity
- inhibition of HDAC activity (HDAC8): inhibits the activity
- inhibition of HDAC activity (HDAC7): inhibits the activity
- inhibition of HDAC activity (HDAC1): inhibits the activity
SMILES: O=C(CCCCCCC(=O)Nc1ccccc1)NO [SAHA, suberoylanilide hydroxamic acid]

SMILES: O=C(CCCCCCNC(=O)c1cnc(N(c2ccccc2)c2ccccc2)nc1)NO [ACY-1215]
- aldolase enzymatic activity (aldolase in BT-549 cells): reduced aldolase activity

SMILES: COc1cc([C@@H]2c3cc4c(cc3[C@@H](O[C@@H]3O[C@@H]5CO[C@@H](C)O[C@H]5[C@H](O)[C@H]3O)[C@H]3COC(=O)[C@H]23)OCO4)cc(OC)c1O [etoposide]
- response to apoptosis-inducing agents [1]: broadly resistant
